Assay results: ChEMBL document CHEMBL3102784, “Salicylanilide diethyl phosphates: synthesis, antimicrobial activity and cytotoxicity” (Bioorg Med Chem, 2014)
pIC50: −log10 of the molar value. ≈ marks a conversion by molar mass, not a printed value. Calls of active or inactive are those of the source. No cut-off for these calls is given here.

Columns and labels:
[1] = tested on: Mycobacterium tuberculosis; test: Antimycobacterial activity against Mycobacterium tuberculosis H37Rv My 331/88 after 21 days; assay type: functional; details: H37Rv My 331/88, 504 h
Procedure, shortened: (§1)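 Micromethod MIC in Šula's semisynthetic medium at 37 °C. Compounds added in DMSO at 1000 down to 0.032 µmol/L. Isoniazid standard in sterile water at 0.5–250 µmol/L. Inocula: H37Rv 10^3, M. avium 10^5, M. kansasii 10^4. Read at 14 and 21 d, plus 7 d for M. kansasii.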

Mycobacterium kansasii [2] = test: Antimycobacterial activity against Mycobacterium kansasii 6509/96 after 21 days; assay type: functional; details: 6509/96, 504 h; procedure, shortened: as §1
Mycobacterium kansasii [3] = test: Antimycobacterial activity against Mycobacterium kansasii 6509/96 after 14 days; assay type: functional; details: 6509/96, 336 h; procedure, shortened: as §1
Staphylococcus aureus [4] = test: Antibacterial activity against Staphylococcus aureus CCM 4516/08 after 24 hrs by broth microdilution method; assay type: functional; details: CCM 4516/08, 24 h
Procedure, shortened: (§2)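 Broth microdilution in Mueller–Hinton broth, compounds dissolved in DMSO, tested over a dilution series from 500 downward. MIC taken as ≥95% growth reduction (IC95) versus drug-free control. Benzylpenicillin comparator. Readings at 24 and 48 h.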

[5] = tested on: Staphylococcus epidermidis; test: Antibacterial activity against Staphylococcus epidermidis H 6966/08 after 48 hrs by broth microdilution method; assay type: functional; details: H 6966/08, 48 h; procedure, shortened: as §2
Aspergillus fumigatus [6] = test: Antifungal activity against Aspergillus fumigatus 231 after 24 hrs by broth microdilution method; assay type: functional; details: Aspergillus fumigatus, 231, 24 h
Procedure, shortened: (§3)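 Broth microdilution in RPMI 1640 with glutamine, fluconazole as reference. For yeasts, MIC is ≥80% growth reduction (IC80) versus control. For filamentous fungi, the value is expressed as IC50. Readings at 24 and 48 h.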

Staphylococcus aureus [7] = test: Antibacterial activity against methicillin-resistant Staphylococcus aureus H 5996/08 after 24 hrs by broth microdilution method; assay type: functional; details: H 5996/08, 24 h; procedure, shortened: as §2
Pichia kudriavzevii [8] = test: Antifungal activity against Candida krusei E28 after 48 hrs by broth microdilution method; assay type: functional; details: E28, 48 h; procedure, shortened: as §3
Lichtheimia corymbifera [9] = test: Antifungal activity against Absidia corymbifera 272 after 48 hrs by broth microdilution method; assay type: functional; details: Lichtheimia corymbifera, 272, 48 h; procedure, shortened: as §3
Candida tropicalis = test: Antifungal activity against Candida tropicalis 156 at 500 micromol/L after 24 to 48 hrs by broth microdilution method; assay type: functional, organism-based; procedure, shortened: as §3
HepG2 = test: Cytotoxicity against human HepG2 cells after 24 hrs by CellTiter assay; assay type: cell-based; details: HepG2, 24 h
Procedure, shortened: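 HepG2 cells (passage 27–33) in MEM with 10% FBS, L-glutamine and NEAA, seeded at 1×10^4 per well. Treated next day with compounds at 0.1–100 µM (or 0.1–25 µmol/L), triplicates, <1% DMSO, for 24 h at 37 °C, 5% CO2. MTS reagent added for 2 h, absorbance read at 490 nm. IC50 taken against untreated (100%) and 10% DMSO (0%) controls.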

Lichtheimia corymbifera [10] = test: Antifungal activity against Absidia corymbifera 272 after 24 hrs by broth microdilution method; assay type: functional; details: Lichtheimia corymbifera, 272, 24 h; procedure, shortened: as §3
Mycobacterium avium [11] = test: Antimycobacterial activity against isoniazid, rifampicin, ethambutol and ofloxacin-resistant Mycobacterium avium My 330/88 after 21 days; assay type: functional; details: My 330/88, 504 h; procedure, shortened: as §1
Aspergillus fumigatus [12] = test: Antifungal activity against Aspergillus fumigatus 231 after 48 hrs by broth microdilution method; assay type: functional; details: Aspergillus fumigatus, 231, 48 h; procedure, shortened: as §3
Nakaseomyces glabratus = test: Antifungal activity against Candida glabrata 20/I at 500 micromol/L after 24 to 48 hrs by broth microdilution method; assay type: functional, organism-based; procedure, shortened: as §3
Mycobacterium kansasii [13] = test: Antimycobacterial activity against Mycobacterium kansasii 6509/96 after 7 days; assay type: functional; details: 6509/96, 168 h; procedure, shortened: as §1
Trichosporon asahii [14] = test: Antifungal activity against Trichosporon asahii 1188 after 48 hrs by broth microdilution method; assay type: functional; details: Trichosporon asahii, 1188, 48 h; procedure, shortened: as §3
[15] = tested on: Mycobacterium tuberculosis; test: Antimycobacterial activity against Mycobacterium tuberculosis H37Rv My 331/88 after 14 days; assay type: functional; details: H37Rv My 331/88, 336 h; procedure, shortened: as §1
Pichia kudriavzevii [16] = test: Antifungal activity against Candida krusei E28 after 24 hrs by broth microdilution method; assay type: functional; details: E28, 24 h; procedure, shortened: as §3
Staphylococcus aureus [17] = test: Antibacterial activity against Staphylococcus aureus CCM 4516/08 after 48 hrs by broth microdilution method; assay type: functional; details: CCM 4516/08, 48 h; procedure, shortened: as §2
Klebsiella pneumoniae [18] = test: Antibacterial activity against Klebsiella pneumoniae D 11750/08 at 500 micromol/L after 24 to 48 hrs by broth microdilution method; assay type: functional, organism-based; procedure, shortened: as §2
Pseudomonas aeruginosa = test: Antibacterial activity against Pseudomonas aeruginosa CCM 1961 at 500 micromol/L after 24 to 48 hrs by broth microdilution method; assay type: functional, organism-based; procedure, shortened: as §2
Mycobacterium kansasii [19] = test: Antimycobacterial activity against Mycobacterium kansasii My 235/80 after 21 days; assay type: functional; details: My 235/80, 504 h; procedure, shortened: as §1
Candida albicans [20] = test: Antifungal activity against Candida albicans ATCC 44859 after 24 hrs by broth microdilution method; assay type: functional; details: ATCC 44859, 24 h; procedure, shortened: as §3
[21] = tested on: Trichophyton mentagrophytes; test: Antifungal activity against Trichophyton mentagrophytes 445 after 72 hrs by broth microdilution method; assay type: functional; details: Trichophyton mentagrophytes, 445, 72 h
Procedure, shortened: (§4)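 Filamentous dermatophyte tested by broth microdilution in RPMI 1640 with glutamine, fluconazole as reference. Value expressed as IC50 relative to growth control. Read at 72 and 120 h.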

Enterococcus sp. = test: Antibacterial activity against Enterococcus sp. J 14365/08 at 500 micromol/L after 24 to 48 hrs by broth microdilution method; assay type: functional, organism-based; procedure, shortened: as §2
[22] = tested on: Trichophyton mentagrophytes; test: Antifungal activity against Trichophyton mentagrophytes 445 after 120 hrs by broth microdilution method; assay type: functional; details: Trichophyton mentagrophytes, 445, 120 h; procedure, shortened: as §4
Mycobacterium avium [23] = test: Antimycobacterial activity against isoniazid, rifampicin, ethambutol and ofloxacin-resistant Mycobacterium avium My 330/88 after 14 days; assay type: functional; details: My 330/88, 336 h; procedure, shortened: as §1
Mycobacterium kansasii [24] = test: Antimycobacterial activity against Mycobacterium kansasii My 235/80 after 7 days; assay type: functional; details: My 235/80, 168 h; procedure, shortened: as §1
Candida albicans [25] = test: Antifungal activity against Candida albicans ATCC 44859 after 48 hrs by broth microdilution method; assay type: functional; details: ATCC 44859, 48 h; procedure, shortened: as §3
Klebsiella pneumoniae [26] = test: Antibacterial activity against ESBL-positive Klebsiella pneumoniae J 14368/08 at 500 micromol/L after 24 to 48 hrs by broth microdilution method; assay type: functional, organism-based; procedure, shortened: as §2
Trichosporon asahii [27] = test: Antifungal activity against Trichosporon asahii 1188 after 24 hrs by broth microdilution method; assay type: functional; details: Trichosporon asahii, 1188, 24 h; procedure, shortened: as §3
Escherichia coli = test: Antibacterial activity against Escherichia coli CCM 4517 at 500 micromol/L after 24 to 48 hrs by broth microdilution method; assay type: functional, organism-based; procedure, shortened: as §2
[28] = tested on: Staphylococcus epidermidis; test: Antibacterial activity against Staphylococcus epidermidis H 6966/08 after 24 hrs by broth microdilution method; assay type: functional; details: H 6966/08, 24 h; procedure, shortened: as §2
Mycobacterium kansasii [29] = test: Antimycobacterial activity against Mycobacterium kansasii My 235/80 after 14 days; assay type: functional; details: My 235/80, 336 h; procedure, shortened: as §1
Staphylococcus aureus [30] = test: Antibacterial activity against methicillin-resistant Staphylococcus aureus H 5996/08 after 48 hrs by broth microdilution method; assay type: functional; details: H 5996/08, 48 h; procedure, shortened: as §2

Row | SMILES | MIC [1] [µM] | MIC (Mycobacterium kansasii [2]) [µM] | MIC (Mycobacterium kansasii [3]) [µM] | MIC95 (Staphylococcus aureus [4]) [µM] | MIC95 [5] [µM] | MIC50 (Aspergillus fumigatus [6]) [µM] | MIC95 (Staphylococcus aureus [7]) [µM] | MIC80 (Pichia kudriavzevii [8]) [µM] | MIC50 (Lichtheimia corymbifera [9]) [µM] | Activity (Candida tropicalis) | pIC50 (HepG2) | MIC50 (Lichtheimia corymbifera [10]) [µM] | MIC (Mycobacterium avium [11]) [µM] | MIC50 (Aspergillus fumigatus [12]) [µM] | Activity (Nakaseomyces glabratus) | MIC (Mycobacterium kansasii [13]) [µM] | MIC80 (Trichosporon asahii [14]) [µM] | MIC [15] [µM] | MIC80 (Pichia kudriavzevii [16]) [µM] | MIC95 (Staphylococcus aureus [17]) [µM] | other results
1 | CCOP(=O)(OCC)Oc1ccc(Br)cc1C(=O)Nc1ccc(Cl)cc1 | 4 (≈ 1.85 µg/mL) | 4 (≈ 1.85 µg/mL) | 4 (≈ 1.85 µg/mL) | 500 (≈ 231 µg/mL) | > 500 | > 500 | 500 (≈ 231 µg/mL) | > 500 | > 500 | inactive | 5.17 | > 500 | 8 (≈ 3.7 µg/mL) | > 500 | inactive | 4 (≈ 1.85 µg/mL) | > 500 | 2 (≈ 0.925 µg/mL) | > 500 | > 500 | Activity (Klebsiella pneumoniae [18]): inactive; Activity (Pseudomonas aeruginosa): inactive; MIC (Mycobacterium kansasii [19]): 8 µM (≈ 3.7 µg/mL); MIC80 (Candida albicans [20]): > 500 µM; MIC50 [21]: > 500 µM; Activity (Enterococcus sp.): inactive; MIC50 [22]: > 500 µM; MIC (Mycobacterium avium [23]): 8 µM (≈ 3.7 µg/mL); MIC (Mycobacterium kansasii [24]): 4 µM (≈ 1.85 µg/mL); MIC80 (Candida albicans [25]): > 500 µM; Activity (Klebsiella pneumoniae [26]): inactive; MIC80 (Trichosporon asahii [27]): > 500 µM; Activity (Escherichia coli): inactive; MIC95 [28]: 500 µM (≈ 231 µg/mL); MIC (Mycobacterium kansasii [29]): 4 µM (≈ 1.85 µg/mL); MIC95 (Staphylococcus aureus [30]): > 500 µM
2 | CCOP(=O)(OCC)Oc1ccc(Cl)cc1C(=O)Nc1ccc(Cl)c(Cl)c1 | 1 (≈ 0.453 µg/mL) | 4 (≈ 1.81 µg/mL) | 4 (≈ 1.81 µg/mL) | > 500 | > 500 | > 500 | > 500 | > 500 | > 500 | inactive | 5.55 | > 500 | 16 (≈ 7.24 µg/mL) | > 500 | inactive | 4 (≈ 1.81 µg/mL) | > 500 | 1 (≈ 0.453 µg/mL) | > 500 | > 500 | Activity (Klebsiella pneumoniae [18]): inactive; Activity (Pseudomonas aeruginosa): inactive; MIC (Mycobacterium kansasii [19]): 4 µM (≈ 1.81 µg/mL); MIC80 (Candida albicans [20]): > 500 µM; MIC50 [21]: 500 µM (≈ 226 µg/mL); Activity (Enterococcus sp.): inactive; MIC50 [22]: 500 µM (≈ 226 µg/mL); MIC (Mycobacterium avium [23]): 16 µM (≈ 7.24 µg/mL); MIC (Mycobacterium kansasii [24]): 4 µM (≈ 1.81 µg/mL); MIC80 (Candida albicans [25]): > 500 µM; Activity (Klebsiella pneumoniae [26]): inactive; MIC80 (Trichosporon asahii [27]): > 500 µM; Activity (Escherichia coli): inactive; MIC95 [28]: > 500 µM; MIC (Mycobacterium kansasii [29]): 4 µM (≈ 1.81 µg/mL); MIC95 (Staphylococcus aureus [30]): > 500 µM
3 | CCOP(=O)(OCC)Oc1cc(Cl)ccc1C(=O)Nc1cccc(Cl)c1 | 8 (≈ 3.35 µg/mL) | 8 (≈ 3.35 µg/mL) | 8 (≈ 3.35 µg/mL) | 500 (≈ 209 µg/mL) | 500 (≈ 209 µg/mL) | > 500 | 500 (≈ 209 µg/mL) | > 500 | > 500 | inactive | 5.02 | > 500 | 16 (≈ 6.69 µg/mL) | > 500 | inactive | 8 (≈ 3.35 µg/mL) | > 500 | 4 (≈ 1.67 µg/mL) | > 500 | 500 (≈ 209 µg/mL) | Activity (Klebsiella pneumoniae [18]): inactive; Activity (Pseudomonas aeruginosa): inactive; MIC (Mycobacterium kansasii [19]): 8 µM (≈ 3.35 µg/mL); MIC80 (Candida albicans [20]): > 500 µM; MIC50 [21]: > 500 µM; Activity (Enterococcus sp.): inactive; MIC50 [22]: > 500 µM; MIC (Mycobacterium avium [23]): 16 µM (≈ 6.69 µg/mL); MIC (Mycobacterium kansasii [24]): 4 µM (≈ 1.67 µg/mL); MIC80 (Candida albicans [25]): > 500 µM; Activity (Klebsiella pneumoniae [26]): inactive; MIC80 (Trichosporon asahii [27]): > 500 µM; Activity (Escherichia coli): inactive; MIC95 [28]: 250 µM (≈ 105 µg/mL); MIC (Mycobacterium kansasii [29]): 8 µM (≈ 3.35 µg/mL); MIC95 (Staphylococcus aureus [30]): 500 µM (≈ 209 µg/mL)
